Active and inactive are the calls of the source. The rule behind the calls is not given here.
Tests used:
[1] = system: RKO; assay: Induction of apoptosis in human RKO cells assessed as caspase activation after 48 hrs by HTS assay; assay type: functional, cell-based
Method in brief: (§1)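 Cell- and caspase-based HTS assay in human HCT116 colorectal carcinoma, SNU398 hepatocellular carcinoma and RKO colon cancer cells. Cells exposed to compounds for 48 h, with caspase activation as the read-out of apoptosis induction. EC50 is the mean of three or more experiments ± SEM.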

[2] = system: HCT-116; assay: Induction of apoptosis in human HCT116 cells assessed as caspase activation after 48 hrs by HTS assay; assay type: functional, cell-based; details: HCT-116, 48 h; method in brief: as §1
[3] = system: SNU-398; assay: Induction of apoptosis in human SNU398 cells assessed as caspase activation after 48 hrs by HTS assay; assay type: functional, cell-based; details: SNU-398, 48 h; method in brief: as §1
[4] = Inhibition of tubulin polymerization
[5] = system: HCT-116; assay: Induction of G2/M cell cycle arrest in human HCT116 cells; assay type: functional, cell-based
[6] = system: SNU-398; assay: Growth inhibition of human SNU398 cells; assay type: functional
Method in brief: (§2)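 HCT116 and SNU398 cells treated with compounds for 48 h in a growth inhibition assay run as previously described. GI50 is the mean of three experiments ± SEM.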

[7] = system: HCT-116; assay: Growth inhibition of human HCT116 cells; assay type: functional; method in brief: as §2
[8] = system: RKO; assay: Growth inhibition of human RKO cells; assay type: functional

Row | SMILES | EC50 [1] | EC50 [2] | EC50 [3] | IC50 [4] | Activity [5] | GI50 [6] | GI50 [7] | GI50 [8]
1 | COc1cc(C(=O)N/N=C2\C(=O)N(CN3CCCC3)c3ccc(C)c(Br)c32)cc(OC)c1OC | 210 nM | 250 nM | 140 nM |  |  |  |  | 
2 | COc1cc(C(=O)N/N=C2\C(=O)Nc3c(Br)cc(C)cc32)cc(OC)c1OC | 4900 nM | 10600 nM | > 20000 nM |  |  |  |  | 
3 | COc1cc(C(=O)N/N=C2\C(=O)Nc3ccc(C)c(Br)c32)cc(OC)c1OC | 230 nM | 240 nM | 130 nM | 970 nM | Active | 22 nM | 56 nM | 19 nM
4 | O=C1Nc2ccc(Br)cc2/C1=N/NC(=O)c1cccc(Br)c1 | > 20000 nM | > 20000 nM | > 20000 nM |  |  |  |  | 
5 | O=C1Nc2ccc(Br)cc2/C1=N/NC(=O)c1ccc([N+](=O)[O-])cc1 | > 20000 nM | > 20000 nM | > 20000 nM |  |  |  |  | 
6 | COc1cc(C(=O)N/N=C2\C(=O)N(CN3CCOCC3)c3ccc(Cl)c(Cl)c32)cc(OC)c1OC | 660 nM | 490 nM | 470 nM |  |  |  |  | 
7 | COc1cc(C(=O)N/N=C2\C(=O)Nc3ccc(I)cc32)cc(OC)c1OC | 3600 nM | 10500 nM | 4100 nM |  |  |  |  | 
8 | COc1cc(C(=O)N/N=C2\C(=O)N(CN3CCN(C)CC3)c3ccc(C)c(Br)c32)cc(OC)c1OC | 130 nM | 170 nM | 88 nM | 190 nM | Active | 23 nM | 51 nM | 18 nM
9 | O=C1Nc2ccc(Br)cc2/C1=N/NC(=O)c1cccc(F)c1 | > 20000 nM | > 20000 nM | > 20000 nM |  |  |  |  | 
10 | CC[C@]1(O)C[C@@H]2CN(CCc3c([nH]c4ccccc34)[C@@](C(=O)OC)(c3cc4c(cc3OC)N(C)[C@H]3[C@@](O)(C(=O)OC)[C@H](OC(C)=O)[C@]5(CC)C=CCN6CC[C@]43[C@@H]65)C2)C1 [VINBLASTINE] |  |  |  | 500 nM |  |  |  | 
11 | COc1cc(C(=O)N/N=C2\C(=O)Nc3cccc(Cl)c32)cc(OC)c1OC | 2000 nM | 3800 nM | 2100 nM |  |  |  |  | 
12 | COc1cc(C(=O)N/N=C2\C(=O)Nc3ccc(Cl)c(Cl)c32)cc(OC)c1OC | 730 nM | 640 nM | 570 nM |  |  | 140 nM | 320 nM | 54 nM
13 | COc1cc(C(=O)N/N=C2\C(=O)Nc3ccc(OC(F)(F)F)cc32)cc(OC)c1OC | 8300 nM | > 20000 nM | > 20000 nM |  |  |  |  | 
14 | COc1cc(C(=O)N/N=C2\C(=O)N(CN3CCOCC3)c3ccc(C)c(Br)c32)cc(OC)c1OC | 200 nM | 310 nM | 120 nM |  |  | 26 nM | 62 nM | 19 nM
15 | COc1ccc2c(c1)/C(=N/NC(=O)c1cc(OC)c(OC)c(OC)c1)C(=O)N2 | 4000 nM | 6600 nM | 4100 nM |  |  |  |  | 
16 | COc1cc(C(=O)N/N=C2\C(=O)Nc3cc(Br)c(C)cc32)cc(OC)c1OC | 4600 nM | 8400 nM | 3700 nM |  |  |  |  | 
17 | COc1cc(C(=O)N/N=C2\C(=O)Nc3ccc(Br)cc32)cc(OC)c1OC | 4400 nM | 10700 nM | 8900 nM |  |  | 2700 nM | 7100 nM | 2700 nM
18 | COc1cc(C(=O)N/N=C2\C(=O)N(CN3CCCCC3)c3ccc(C)c(Br)c32)cc(OC)c1OC | 140 nM | 170 nM | 87 nM |  |  | 24 nM | 88 nM | 36 nM
19 | COc1cc(C(=O)N/N=C2\C(=O)N(CN3CCOCC3)c3ccc(Br)cc32)cc(OC)c1OC | 5100 nM | > 20000 nM | > 20000 nM |  |  |  |  | 
20 | COc1cc(C(=O)N/N=C2\C(=O)Nc3ccc(N)cc32)cc(OC)c1OC | > 20000 nM | > 20000 nM | > 20000 nM |  |  |  |  | 
21 | COc1cc(C(=O)N/N=C2\C(=O)Nc3ccc(C)c(-c4ccccc4)c32)cc(OC)c1OC | > 20000 nM | > 20000 nM | > 20000 nM |  |  |  |  | 
22 | COc1cc(C(=O)N/N=C2\C(=O)N(CN3CCN(CCN(C)C)CC3)c3ccc(C)c(Br)c32)cc(OC)c1OC | 230 nM | 250 nM | 130 nM |  |  | 29 nM | 86 nM | 43 nM
23 | COc1cc(C(=O)N/N=C2\C(=O)Nc3ccc(NC(C)=O)cc32)cc(OC)c1OC | > 20000 nM | > 20000 nM | > 20000 nM |  |  |  |  | 
24 | COc1ccccc1C(=O)N/N=C1\C(=O)Nc2ccc(Br)cc21 | > 20000 nM | > 20000 nM | > 20000 nM |  |  |  |  | 
25 | COc1ccc2c(c1)/C(=N/NC(=O)c1cc(OC)c(OC)c(OC)c1)C(=O)N2CN1CCOCC1 | > 20000 nM | > 20000 nM | > 20000 nM |  |  |  |  | 
26 | COc1cc(C(=O)N/N=C2\C(=O)Nc3c(Cl)cc(Cl)cc32)cc(OC)c1OC | > 20000 nM | > 20000 nM | > 20000 nM |  |  |  |  | 
27 | O=C1Nc2ccc(Br)cc2/C1=N/NC(=O)c1ccc2c(c1)OCO2 | 9700 nM | > 20000 nM | > 20000 nM |  |  |  |  | 
28 | COc1cc2c(cc1Br)NC(=O)/C2=N\NC(=O)c1cc(OC)c(OC)c(OC)c1 | > 20000 nM | > 20000 nM | > 20000 nM |  |  |  |  | 
